Measured values from different studies.
Protocols differ between the studies behind these lines.
Target: Serine/threonine-protein kinase A-Raf (ARAF, Homo sapiens, UniProt P10398)
One construct used (P10398 1-606): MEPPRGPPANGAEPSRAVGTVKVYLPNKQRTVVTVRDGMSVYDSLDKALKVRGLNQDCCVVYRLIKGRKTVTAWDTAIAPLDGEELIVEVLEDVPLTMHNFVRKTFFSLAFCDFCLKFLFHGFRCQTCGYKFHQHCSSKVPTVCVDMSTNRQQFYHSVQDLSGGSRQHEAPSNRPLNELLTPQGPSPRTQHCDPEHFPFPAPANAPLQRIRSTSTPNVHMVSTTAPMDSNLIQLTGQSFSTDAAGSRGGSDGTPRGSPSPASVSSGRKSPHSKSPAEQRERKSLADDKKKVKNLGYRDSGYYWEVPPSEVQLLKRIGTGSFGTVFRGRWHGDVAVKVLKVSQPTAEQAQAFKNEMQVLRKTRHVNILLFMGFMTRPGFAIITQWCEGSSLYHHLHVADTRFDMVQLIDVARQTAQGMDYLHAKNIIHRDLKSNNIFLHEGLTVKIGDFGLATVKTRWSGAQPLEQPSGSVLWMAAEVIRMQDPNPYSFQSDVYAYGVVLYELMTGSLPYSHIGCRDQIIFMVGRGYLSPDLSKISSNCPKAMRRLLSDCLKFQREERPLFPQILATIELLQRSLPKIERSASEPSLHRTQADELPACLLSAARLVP

SMILES | read-out | action | technique | cell line | concentration | endpoint | result
CC(C)(O)[C@H]1CC[C@H](Nc2ccc3ncc(-c4cccc(C(F)(F)F)c4)n3n2)CC1 | enzyme activity | inhibitor |  |  | 1 µM | remaining activity | 96.9%
CN1CC(Oc2cnc(C#N)cc2-c2ccn3nc(NC(=O)C4CC4)cc3c2)C1 | enzyme activity | inhibitor |  |  | 1 µM | inhibition | 1%
COc1cc(Cl)c(C(=O)N[C@@H](CN[C@H]2CC[C@@H](N)CC2)Cc2ccc(C#N)cc2)cc1-c1ccc(CN[C@H](C)c2ccc(C)cc2)o1 | enzyme activity | inhibitor |  |  | 1 µM | remaining activity | 101%
O=C(Nc1cnn(-c2csc(C(=O)NC3COC3)c2)c1)Nc1c(F)cccc1Cl | enzyme activity | inhibitor |  |  | 5 µM | remaining activity | 94.4%
CCN1CCN(Cc2ccc(NC(=O)c3ccc(C)c(Oc4ccnc5[nH]ccc45)c3)cc2C(F)(F)F)CC1 | target engagement in cells | inhibitor | chemoproteomics | A-375 | 5 µM | inhibition | -85.6%
Cc1sc(C(=O)NC2COC2)cc1-n1cc(NC(=O)Nc2c(F)cccc2Cl)cn1 | enzyme activity | inhibitor |  |  | 10 µM | remaining activity | 84.1%
CCN1CCN(Cc2ccc(NC(=O)c3ccc(C)c(/C=C/c4cnc5[nH]ccc5c4OC)c3)cc2C(F)(F)F)CC1 | target engagement in cells | inhibitor | chemoproteomics | A-375 | 0.5 µM | inhibition | -68.8%
CNC(=O)c1cc(Oc2ccc(NC(=O)Nc3ccc(Cl)c(C(F)(F)F)c3)cc2)ccn1 | cell-free assay |  |  |  | 0.5 µM | remaining signal | 7.04%
COc1cccc2c(NCc3ccccc3)nc(-n3c(N)nc4ccccc43)nc12 | target engagement in cells | inhibitor | chemoproteomics |  | 20 mM | inhibition | -7.3%
O=C1NC(=O)c2cc(Nc3ccc(F)cc3)c(Nc3ccc(F)cc3)cc21 | cell-free assay |  |  |  | 0.5 µM | remaining signal | 90.7%
CCCCNc1ncc2c(-c3ccc(F)cc3)nn(C[C@H]3CC[C@H](N)CC3)c2n1 | target engagement in cells | inhibitor | chemoproteomics |  | 20 mM | inhibition | 32.9%
Cc1cc(NC(=O)c2cccc3cc(-c4cccc5[nH]nc(N)c45)ccc23)ccc1F | enzyme activity | inhibitor |  |  | 0.1 µM | activity vs control | 98%
